Source: ChEMBL document CHEMBL1240394, “Antibacterial activity of N-pentylpantothenamide is due to inhibition of coenzyme a synthesis” (2010)
The source made the active and inactive calls. No cut-off for these calls is given here.

Columns and labels:
Escherichia coli [1] = experiment: Inhibition of coenzyme A synthesis in Escherichia coli JT7 carrying panD deletion assessed as decrease in acetyl CoA level at 100 ug/ml after 90 mins by HPLC relative to untreated control; format: functional
Summary of the method: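 The culture was split, one half given 100 μg/ml N5-Pan, and both incubated a further 90 min. CoA pools were extracted and analysed by reverse-phase C18 HPLC with internal standards.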

Escherichia coli [2] = experiment: Antibacterial activity against acpH null mutant containing Escherichia coli JT6 transformed with pJT5 expressing AcpH assessed as microbial growth inhibition; format: functional, organism-based
Escherichia coli [3] = experiment: Inhibition of coenzyme A synthesis in acpH null mutant containing Escherichia coli JT6 transformed with pBAD24 plasmid expressing CoaE gene assessed as decrease in acetyl CoA level at 100 ug/ml after 90 mins by HPLC relative to untreated control; format: functional, organism-based
Escherichia coli [4] = experiment: Induction of holo-ACP accumulation in Escherichia coli JT6 pJT5 plasmid expressing AcpH at 100 ug/ml after 3 hrs by Western blotting; format: functional, organism-based
Summary of the method: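 JT6 cells carrying pJT5 (AcpH under arabinose control), with empty pBAD322 as the vector control, treated with 100 μg/ml N5-Pan. At 3 h, crude cell extracts were run on conformationally sensitive gel electrophoresis. Proteins were electroblotted and probed by Western blot with anti-ACP antibody.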

Escherichia coli [5] = experiment: Inhibition of coenzyme A synthesis in acpH null mutant containing Escherichia coli JT6 transformed with pBAD24 plasmid expressing CoaBC gene assessed as decrease in acetyl CoA level at 100 ug/ml after 90 mins by HPLC relative to untreated control; format: functional, organism-based
Escherichia coli [6] = experiment: Inhibition of coenzyme A synthesis in acpH null mutant containing Escherichia coli JT6 transformed with pBAD24 plasmid expressing CoaD gene assessed as decrease in acetyl CoA level at 100 ug/ml after 90 mins by HPLC relative to untreated control; format: functional, organism-based
Escherichia coli [7] = experiment: Induction of ethyldethia-ACP accumulation in Escherichia coli JT6 at 200 ug/ml by gel electrophoresis; format: functional, organism-based
Summary of the method: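 Exponentially growing E. coli JT6 (UB1005 tolC::Tn10, lacking the outer membrane efflux exit duct) in M9 minimal medium with 0.4% glycerol and 0.1% vitamin-free Casamino Acids. Culture supplemented with 200 μg/ml N5-Pan. ACP species resolved by conformationally sensitive gel electrophoresis.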

Escherichia coli [8] = experiment: Antibacterial activity against Escherichia coli JT13 deficient in acpH gene assessed as microbial growth inhibition
Escherichia coli [9] = experiment: Antibacterial activity against Escherichia coli JT6 assessed as microbial growth inhibition
Escherichia coli [10] = experiment: Inhibition of coenzyme A synthesis in acpH null mutant containing Escherichia coli JT6 transformed with pBAD24 plasmid expressing CoaA gene assessed as decrease in acetyl CoA level at 100 ug/ml after 90 mins by HPLC relative to untreated control; format: functional, organism-based

CCCCCNC(=O)CCNC(=O)[C@H](O)C(C)(C)CO
fold change (FC) (Escherichia coli [1]): >10 | growth inhibition (GI) (Escherichia coli [2]): inactive | inhibition (Escherichia coli [3]): Active | Activity (Escherichia coli [4]): Active | inhibition (Escherichia coli [5]): Active | inhibition (Escherichia coli [6]): Active | Activity (Escherichia coli [7]): Active | growth inhibition (GI) (Escherichia coli [8]): Active | growth inhibition (GI) (Escherichia coli [9]): Active | inhibition (Escherichia coli [10]): Active
